Experimental data from ChEMBL document CHEMBL4196108, “5-Aroylindoles Act as Selective Histone Deacetylase 6 Inhibitors Ameliorating Alzheimer's Disease Phenotypes” (J Med Chem, 2018).
Calls of active or inactive are those of the source. No cut-off for these calls is given here.

What was measured:
[1] = target: T1, Protein deacetylase HDAC6 (Homo sapiens) (UniProt Q9UBN7); experiment: Inhibition of HDAC6 in human SH-SY5Y cells transfected with pCAX FLAG APP and pRK5-EGFP-Tau P301L plasmids assessed as inhibition of Tau P301L mutant phosphorylation at Ser404 residue at 1 uM after 24 hrs by Western blot analysis; format: cell-based
T1 sequence (whole entry): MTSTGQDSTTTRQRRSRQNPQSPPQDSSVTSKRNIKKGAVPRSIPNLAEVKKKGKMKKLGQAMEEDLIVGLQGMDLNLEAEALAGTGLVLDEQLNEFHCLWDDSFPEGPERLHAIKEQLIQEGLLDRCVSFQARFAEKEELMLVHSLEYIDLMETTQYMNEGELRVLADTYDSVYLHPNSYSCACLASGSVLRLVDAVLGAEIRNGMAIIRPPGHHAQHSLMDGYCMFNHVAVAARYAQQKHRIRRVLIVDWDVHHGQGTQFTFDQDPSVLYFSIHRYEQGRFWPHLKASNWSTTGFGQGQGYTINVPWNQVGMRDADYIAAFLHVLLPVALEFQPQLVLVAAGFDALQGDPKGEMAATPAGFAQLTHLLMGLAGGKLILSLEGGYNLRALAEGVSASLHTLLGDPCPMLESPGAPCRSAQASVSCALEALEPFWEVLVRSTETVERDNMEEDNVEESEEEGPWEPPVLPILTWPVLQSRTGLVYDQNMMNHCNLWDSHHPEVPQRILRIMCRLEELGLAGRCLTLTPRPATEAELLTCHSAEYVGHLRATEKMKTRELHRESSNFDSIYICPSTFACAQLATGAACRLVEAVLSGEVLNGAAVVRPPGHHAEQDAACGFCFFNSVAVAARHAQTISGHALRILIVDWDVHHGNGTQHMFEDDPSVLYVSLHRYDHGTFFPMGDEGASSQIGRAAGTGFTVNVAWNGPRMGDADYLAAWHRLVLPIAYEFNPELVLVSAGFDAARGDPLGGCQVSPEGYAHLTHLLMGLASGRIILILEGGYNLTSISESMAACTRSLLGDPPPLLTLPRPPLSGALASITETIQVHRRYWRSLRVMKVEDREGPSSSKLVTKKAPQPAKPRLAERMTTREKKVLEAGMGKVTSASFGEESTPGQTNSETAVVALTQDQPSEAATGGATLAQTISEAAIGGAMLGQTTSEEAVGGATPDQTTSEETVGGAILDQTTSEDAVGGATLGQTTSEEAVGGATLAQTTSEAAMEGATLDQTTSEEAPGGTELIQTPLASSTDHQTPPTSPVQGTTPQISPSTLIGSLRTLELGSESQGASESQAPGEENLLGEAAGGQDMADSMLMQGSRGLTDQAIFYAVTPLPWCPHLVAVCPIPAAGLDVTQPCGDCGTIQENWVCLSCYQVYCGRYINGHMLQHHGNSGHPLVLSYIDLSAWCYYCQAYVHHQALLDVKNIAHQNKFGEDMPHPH
In short: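 SH-SY5Y or Neuro-2a cells cotransfected 24 h with pCAX APP695 and pRK5-EGFP-Tau P301L, then treated 24 h at 1 µM. 20 µg lysate protein immunoblotted for APP and phospho-tau Ser396/Ser404. Mean ± STD of three independent experiments; Student's t-test.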

[2] = target: T1, Protein deacetylase HDAC6 (Homo sapiens); experiment: Inhibition of HDAC6 in human SH-SY5Y cells transfected with pCAX FLAG APP and pRK5-EGFP-Tau P301L plasmids assessed as reduction in formed Tau P301L mutant aggregates level at 1 uM after 24 hrs by Western blot analysis; format: cell-based
In short: (§1)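 Cotransfected SH-SY5Y cells (1 × 10^7) treated 24 h at 1 µM, lysed in sucrose/HEPES pH 7.2 buffer; 190,000 g supernatant = cytosol. Pellet treated with 5 µM nocodazole, re-spun; residual pellet extracted with sodium carbonate pH 11.5 and washed in 1% SDS to give aggregate fraction. Equal protein by SDS-PAGE immunoblot.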

[3] = target: T1, Protein deacetylase HDAC6 (Homo sapiens); experiment: Inhibition of HDAC6 in human SH-SY5Y cells transfected with pCAX FLAG APP and pRK5-EGFP-Tau P301L plasmids assessed as reduction in Tau P301L mutant level in cytosol at 1 uM after 24 hrs by Western blot analysis; format: cell-based; in short: as §1
[4] = target: T1, Protein deacetylase HDAC6 (Homo sapiens); experiment: Inhibition of HDAC6 in human SH-SY5Y cells transfected with pCAX FLAG APP and pRK5-EGFP-Tau P301L plasmids assessed as suppression of phosphorylated tau P301L mutant-induced apoptosis by measuring accumulation at sub-G1 phase at 1 uM after 24 hrs by propidium iodide staining-based flow cytometry (reference value: 22.01%); format: cell-based; parameters: scale not given: the % may be the effect or the level left
[5] = target: T1, Protein deacetylase HDAC6 (Homo sapiens); experiment: Inhibition of HDAC6 in human SH-SY5Y cells transfected with pCAX FLAG APP and pRK5-EGFP-Tau P301L plasmids assessed as increase in HSP90 acetylation at 1 uM after 24 hrs by coimmunoprecipitation analysis; format: cell-based
In short: (§2)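 SH-SY5Y and Neuro-2a cells cotransfected 24 h with APP695/Tau P301L plasmids, treated 24 h at 1 µM (ACY-1215 reference). 30 µg lysate immunoprecipitated overnight at 4 °C with anti-HDAC6 or anti-acetyl-lysine antibodies plus protein A/G beads, run on 8% SDS-PAGE, probed for Hsp90; Hsp70 by immunoblot. Three independent experiments.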

[6] = target: T1, Protein deacetylase HDAC6 (Homo sapiens); experiment: Inhibition of HDAC6 in human SH-SY5Y cells transfected with pCAX FLAG APP and pRK5-EGFP-Tau P301L plasmids assessed as increase in HSP70 protein expression at 1 uM after 24 hrs by Western blot analysis; format: cell-based; in short: as §2
Rattus norvegicus = experiment: Reversal of scopolamine-induced spatial memory impairment in Wistar rat assessed as decrease in transfer latency time at 25 mg/kg, po administered once daily for 1 week followed by scopolamine challenge 90 mins prior to test by elevated plus maze test; format: functional, organism-based
In short: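 Male Wistar rats, 7 weeks old, dosed orally at 25 mg/kg in 1% carboxymethyl cellulose/0.5% Tween 80 once daily. Scopolamine 1 mg/kg i.p. 90 min before test trial (controls excluded). Morris water maze (hidden platform escape latency), elevated plus maze (started at open-arm end, time to closed arm), then CA1 phospho-tau Ser396/Ser404 immunohistochemistry.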

Mus musculus = experiment: In vivo inhibition of HDAC6 in 3xTg-AD transgenic mouse brain hippocampal CA1 region assessed as downregulation of scopolamine-mediated increase in Tau phosphorylation at Ser396 residue at 50 mg/kg, po administered daily for 3 months by immunohistochemical analysis; format: functional, organism-based
In short: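 Female 3xTg-AD mice, standard diet to 6 months of age, then 50 mg/kg orally once daily for three months; memantine 30 mg/kg in water as comparator. Brains removed and hippocampal CA1 sections immunostained for acetyl-α-tubulin and phospho-tau Ser396 and Ser404. Mean ± STD; one-way ANOVA.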

[7] = target: T1, Protein deacetylase HDAC6 (Homo sapiens); experiment: Inhibition of HDAC6 in human SH-SY5Y cells assessed as increase in acetylation of alpha-tubulin at 0.1 to 1 uM after 24 hrs by Western blot analysis; format: cell-based
In short: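 SH-SY5Y cells in MEM with 10% FBS at 37 °C, 5% CO2, treated 24 h at 0.1–1 µM. Lysates in HEPES/Triton buffer; 20 µg protein run on SDS-PAGE and immunoblotted for acetyl-α-tubulin, α-tubulin, acetyl-histone H3 and histone H3 with ECL detection.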

For COc1ccc(C(=O)c2ccc3c(ccn3Cc3ccc(C(=O)NO)cc3)c2)cc1, the inhibition [1] was “Active”, the inhibition [2] was “Active” and the inhibition [3] was “Active”. For the same molecule, the Activity [4] was 11.5%, the inhibition [5] was “Active” and the inhibition [6] was “Active”. The Activity (Rattus norvegicus) was “Active”, the inhibition (Mus musculus) was “Active” and the inhibition [7] was “Active”.
